Experimental data: ChEMBL document CHEMBL1124128, “Angiotensin-converting enzyme inhibitors. Mercaptan, carboxyalkyl dipeptide, and phosphinic acid inhibitors incorporating 4-substituted prolines” (J Med Chem, 1988)
Values belong to the molecule of their own block, whether it stands above or below them.

Tests used:
[1] = target: T1, Angiotensin-converting enzyme (Rattus norvegicus) (UniProt P47820); assay: In vitro inhibition of rat Angiotensin I converting enzyme
T1 sequence (whole entry): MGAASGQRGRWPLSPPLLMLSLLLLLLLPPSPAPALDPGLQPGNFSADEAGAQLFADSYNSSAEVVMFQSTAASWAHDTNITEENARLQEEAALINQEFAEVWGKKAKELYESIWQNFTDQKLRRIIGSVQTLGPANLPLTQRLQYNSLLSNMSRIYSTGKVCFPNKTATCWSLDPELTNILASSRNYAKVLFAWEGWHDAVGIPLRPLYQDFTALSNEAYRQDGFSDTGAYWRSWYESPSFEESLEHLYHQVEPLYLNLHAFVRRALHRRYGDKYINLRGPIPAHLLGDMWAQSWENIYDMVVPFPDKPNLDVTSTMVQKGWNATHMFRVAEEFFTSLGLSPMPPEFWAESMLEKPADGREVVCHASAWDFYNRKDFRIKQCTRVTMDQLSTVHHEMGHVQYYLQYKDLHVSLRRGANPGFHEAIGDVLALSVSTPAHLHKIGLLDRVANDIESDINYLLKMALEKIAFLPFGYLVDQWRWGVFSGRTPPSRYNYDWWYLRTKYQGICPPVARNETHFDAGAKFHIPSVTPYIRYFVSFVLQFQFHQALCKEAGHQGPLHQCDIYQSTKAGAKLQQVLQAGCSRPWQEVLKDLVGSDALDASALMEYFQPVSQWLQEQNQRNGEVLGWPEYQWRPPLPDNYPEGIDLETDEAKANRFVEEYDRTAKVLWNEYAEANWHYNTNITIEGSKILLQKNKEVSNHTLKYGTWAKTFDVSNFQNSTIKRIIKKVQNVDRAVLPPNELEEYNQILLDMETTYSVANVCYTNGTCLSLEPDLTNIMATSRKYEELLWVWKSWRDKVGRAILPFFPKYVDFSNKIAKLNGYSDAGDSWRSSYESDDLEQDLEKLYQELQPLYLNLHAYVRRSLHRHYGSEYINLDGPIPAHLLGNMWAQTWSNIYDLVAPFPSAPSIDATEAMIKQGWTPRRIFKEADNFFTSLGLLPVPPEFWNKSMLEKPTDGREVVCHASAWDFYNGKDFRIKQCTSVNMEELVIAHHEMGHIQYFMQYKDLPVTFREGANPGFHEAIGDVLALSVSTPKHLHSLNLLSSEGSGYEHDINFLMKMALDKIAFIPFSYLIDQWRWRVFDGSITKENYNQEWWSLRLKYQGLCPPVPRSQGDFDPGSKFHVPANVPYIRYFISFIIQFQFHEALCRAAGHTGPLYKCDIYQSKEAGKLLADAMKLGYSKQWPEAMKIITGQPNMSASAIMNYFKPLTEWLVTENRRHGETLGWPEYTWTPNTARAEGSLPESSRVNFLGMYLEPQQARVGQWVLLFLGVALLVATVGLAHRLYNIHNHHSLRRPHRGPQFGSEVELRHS

Rattus norvegicus [2] = assay: % Inhibition of angiotensin-I induced pressor response in normotensive rats after intravenous dosing of 0.15 umol/kg; type: functional
How it was run: (§1)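 Conscious, unrestrained male Sprague–Dawley rats (225–275 g) with indwelling aortic and vena caval catheters, allowed at least 2 weeks of recovery. Aortic pressure recorded directly. Baseline pressor responses to AI (310 ng/kg iv) and AII (100 ng/kg iv) were taken first. Compound was given iv in 0.1 mL water or 5% NaHCO3, and responses were followed for up to 70 min. Maximum % inhibition is the mean of four animals per dose.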

Rattus norvegicus [3] = assay: % Inhibition of angiotensin-I induced pressor response in normotensive rats after intravenous dosing of 0.5 umol/kg; type: functional; how it was run: as §1
Rattus norvegicus [4] = assay: % Inhibition of angiotensin-I induced pressor response in normotensive rats after intravenous dosing of 1.5 umol/kg; type: functional; how it was run: as §1
Rattus norvegicus [5] = assay: % Inhibition of angiotensin-I induced pressor response in normotensive rats after intravenous dosing of 0.05 umol/kg; type: functional
How it was run: (§2)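 Male Sprague–Dawley rats (225–275 g) fitted with indwelling abdominal aorta and vena cava catheters, recovered at least 2 weeks, then tested conscious and unrestrained. Aortic pressure was recorded directly. Pressor responses to AI (310 ng/kg iv) and AII (100 ng/kg iv) were taken before dosing. Compound was given iv in water or 5% NaHCO3, and responses were followed up to 70 min. Maximum % inhibition is the mean of four animals per dose.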

[6] = target: T2, Angiotensin-converting enzyme (Rattus norvegicus, UniProt P47820); assay: In vitro inhibitory activity against angiotensin I converting enzyme of rats.; conditions: read-out: I50
T2 sequence (P47820 whole entry): T1 sequence (whole entry)

Rattus norvegicus [7] = assay: % Inhibition of angiotensin-I induced pressor response in normotensive rats after intravenous dosing of 0.015 umol/kg; type: functional; how it was run: as §2
Rattus norvegicus [8] = assay: % Inhibition of angiotensin-I induced pressor response in normotensive rats after peroral dosing of 0.5 umol/kg; type: functional; conditions: po
How it was run: (§3)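 Conscious, unrestrained catheterized male Sprague–Dawley rats (225–275 g) had direct aortic pressure recording. Baseline pressor responses were taken to AI (310 ng/kg iv) and AII (100 ng/kg iv). Compound was given orally in water, 5% NaHCO3 or 1% agar suspension. AI and AII responses were then tracked up to 280 min. Maximum % inhibition is the mean response of four animals per dose.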

Rattus norvegicus [9] = assay: % Inhibition of angiotensin-I induced pressor response in normotensive rats after peroral dosing of 1.5 umol/kg; type: functional; conditions: po; how it was run: as §3
Rattus norvegicus [10] = assay: % Inhibition of angiotensin-I induced pressor response in normotensive rats after peroral dosing of 5 umol/kg; type: functional; conditions: po; how it was run: as §3
Rattus norvegicus [11] = assay: % Inhibition of angiotensin-I induced pressor response in normotensive rats after peroral dosing of 15 umol/kg; type: functional; conditions: po; how it was run: as §3
Rattus norvegicus [12] = assay: % Inhibition of angiotensin-I induced pressor response in normotensive rats after intravenous dosing of 5 umol/kg; type: functional; how it was run: as §1

IC50 [6]: 96 nM
Structure (SMILES): C[C@H](CS)C(=O)N1C[C@@H](Sc2ccc3ccccc3c2)C[C@H]1C(=O)O

IC50 [6]: 2.8 nM
Structure (SMILES): CO[C@H]1C[C@@H](C(=O)O)N(C(=O)[C@H](C)CS)C1

IC50 [6]: 2 nM
Structure (SMILES): C[C@H](N[C@@H](CCc1ccccc1)C(=O)O)C(=O)N1C[C@@H](Sc2ccccc2)C[C@H]1C(=O)O
inhibition in vivo at 0.015 µmol/kg (Rattus norvegicus [7]): 20%
inhibition in vivo at 0.05 µmol/kg (Rattus norvegicus [5]): 43%
inhibition in vivo at 0.15 µmol/kg (Rattus norvegicus [2]): 85%
inhibition in vivo at 0.5 µmol/kg (Rattus norvegicus [8]): 23%
inhibition in vivo at 1.5 µmol/kg (Rattus norvegicus [9]): 31%
inhibition in vivo at 5 µmol/kg (Rattus norvegicus [10]): 67%
inhibition in vivo at 15 µmol/kg (Rattus norvegicus [11]): 78%

IC50 [6]: 13 nM
Structure (SMILES): C[C@H](CS)C(=O)N1C[C@@H](Oc2ccc3ccccc3c2)C[C@H]1C(=O)O

IC50 [6]: 11 nM
Structure (SMILES): C[C@H](CS)C(=O)N1C[C@@H](Sc2ccc(Cl)cc2)C[C@H]1C(=O)O

IC50 [6]: 12 nM
Structure (SMILES): CO[C@@H]1C[C@@H](C(=O)O)N(C(=O)[C@H](C)CS)C1

IC50 [6]: 3 nM
Structure (SMILES): CS[C@H]1C[C@@H](C(=O)O)N(C(=O)[C@H](C)CS)C1

IC50 [6]: 2 nM
Structure (SMILES): C[C@H](CS)C(=O)N1C[C@@H](C2CCCCC2)C[C@H]1C(=O)O

More lines, now with the values behind:

Structure (SMILES): CS[C@H]1C[C@@H](C(=O)O)N(C(=O)CP(=O)(O)CCCCc2ccccc2)C1
T50 [1]: 32 nM
inhibition in vivo at 0.15 µmol/kg (Rattus norvegicus [2]): 29%
inhibition in vivo at 0.5 µmol/kg (Rattus norvegicus [3]): 69%
inhibition in vivo at 1.5 µmol/kg (Rattus norvegicus [4]): 89%

Structure (SMILES): O=C(O)[C@@H]1C[C@@H](c2ccccc2)CN1C(=O)CP(=O)(O)CCCCc1ccccc1
T50 [1]: 120 nM
inhibition in vivo at 0.05 µmol/kg (Rattus norvegicus [5]): 17%
inhibition in vivo at 0.15 µmol/kg (Rattus norvegicus [2]): 37%
inhibition in vivo at 0.5 µmol/kg (Rattus norvegicus [3]): 76%

Structure (SMILES): C[C@H](CS)C(=O)N1C[C@@H](Sc2ccccc2)C[C@H]1C(=O)O [ZOFENOPRILAT]
IC50 [6]: 8 nM

Structure (SMILES): C[C@H](CS)C(=O)N1C[C@@H](S(=O)(=O)c2ccccc2)C[C@H]1C(=O)O
IC50 [6]: 28 nM

Structure (SMILES): O=C(O)[C@@H]1C[C@H](c2ccccc2)CN1C(=O)CP(=O)(O)CCCCc1ccccc1
T50 [1]: 7 nM
inhibition in vivo at 0.05 µmol/kg (Rattus norvegicus [5]): 16%
inhibition in vivo at 0.15 µmol/kg (Rattus norvegicus [2]): 69%
inhibition in vivo at 0.5 µmol/kg (Rattus norvegicus [3]): 97%

Structure (SMILES): C[C@H](CS)C(=O)N1C[C@H](O)C[C@H]1C(=O)O
IC50 [6]: 26 nM

Structure (SMILES): CO[C@H]1C[C@@H](C(=O)O)N(C(=O)CP(=O)(O)CCCCc2ccccc2)C1
T50 [1]: 60 nM
inhibition in vivo at 0.05 µmol/kg (Rattus norvegicus [5]): 16%
inhibition in vivo at 0.15 µmol/kg (Rattus norvegicus [2]): 55%
inhibition in vivo at 0.5 µmol/kg (Rattus norvegicus [3]): 90%

Structure (SMILES): CCOC(=O)[C@H](CCc1ccccc1)N[C@@H](C)C(=O)N1C[C@@H](Sc2ccccc2)C[C@H]1C(=O)O
inhibition in vivo at 0.5 µmol/kg (Rattus norvegicus [8]): 29%
inhibition in vivo at 1.5 µmol/kg (Rattus norvegicus [9]): 81%
inhibition in vivo at 5 µmol/kg (Rattus norvegicus [10]): 86%

Structure (SMILES): O=C(O)[C@@H]1C[C@@H](Sc2ccccc2)CN1C(=O)CP(=O)(O)CCCCc1ccccc1
T50 [1]: 17 nM
inhibition in vivo at 0.05 µmol/kg (Rattus norvegicus [5]): 20%
inhibition in vivo at 0.15 µmol/kg (Rattus norvegicus [2]): 19%
inhibition in vivo at 0.5 µmol/kg (Rattus norvegicus [3]): 48%
inhibition in vivo at 1.5 µmol/kg (Rattus norvegicus [4]): 69%
inhibition in vivo at 5 µmol/kg (Rattus norvegicus [12]): 78%

Structure (SMILES): C[C@H](CS)C(=O)N1C[C@@H](c2ccccc2)C[C@H]1C(=O)O
IC50 [6]: 30 nM

Structure (SMILES): C[C@H](CS)C(=O)N1CC2(C[C@H]1C(=O)O)OCCO2
IC50 [6]: 2.9 nM
